Measurements from ChEMBL document CHEMBL5107950, “Structure-based design of haloperidol analogues as inhibitors of acetyltransferase Eis from Mycobacterium tuberculosis to overcome kanamycin resistance” (RSC Med Chem, 2021).
Converted amounts (≈) assume the structure as drawn.

Legend:
N-acetyltransferase Eis [1] = target: T1, N-acetyltransferase Eis (Mycobacterium tuberculosis (strain ATCC 25618 / H37Rv), UniProt P9WFK7); assay: Inhibition of Mycobacterium tuberculosis Eis assessed as Eis-mediated kanamycin acetylation preincubated for 10 mins followed by substrate addition and measured for 2 to 5 mins using acetyl-CoA as substrate in presence of kanamycin by UV-Vis spectroscopy analysis
T1 sequence (P9WFK7 whole entry): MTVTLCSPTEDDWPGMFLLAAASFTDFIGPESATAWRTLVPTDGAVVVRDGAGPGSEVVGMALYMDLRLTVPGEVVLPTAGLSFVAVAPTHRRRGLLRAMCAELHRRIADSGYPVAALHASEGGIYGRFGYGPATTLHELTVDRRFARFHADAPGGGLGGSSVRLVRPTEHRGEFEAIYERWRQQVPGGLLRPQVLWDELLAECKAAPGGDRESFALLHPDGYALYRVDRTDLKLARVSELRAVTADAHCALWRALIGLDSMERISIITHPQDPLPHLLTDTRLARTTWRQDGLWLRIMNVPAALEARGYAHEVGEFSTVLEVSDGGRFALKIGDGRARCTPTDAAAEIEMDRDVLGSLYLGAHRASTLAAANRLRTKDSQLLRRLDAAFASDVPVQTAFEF
Outline: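 Recombinant Eis (1 µM) mixed with KAN (400 µM) in 50 mM Tris-HCl pH 8.0 and preincubated 10 min with 5-fold serially diluted inhibitor (10% DMSO in buffer). Reaction started with AcCoA and DTNB (2 mM each, as added). Absorbance read every 30 s for 20 min. Initial rates (first 2-5 min) fitted to Hill plot for IC50. At least triplicate.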

[2] = system: Mycobacterium tuberculosis; assay: Potentiation of kanamycin-induced antibacterial activity against Mycobacterium tuberculosis H37Rv assessed as kanamycin MIC incubated for 1 day followed by kanamycin addition for 6 days and by Alamar blue assay; format: functional; settings: 168 h, time 7 day
Outline: (§1)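 Mtb in 7H9 + 10% ADC, 0.05% Tween 80, 0.4% glycerol at 37 °C. Inoculum adjusted to OD600 0.2, diluted 1:25. Cells preincubated 24 h at 37 °C with compound (100 µL of 200 µM solution). KAN then added: H37Rv at 2.5 and 1.25 µg/mL; K204 at 10, 5, 2.5, 1.25 µg/mL. Incubated 6 days, AlamarBlue added, colour read at 24 and 48 h. MIC = lowest KAN with no colour change. At least twice in duplicate.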

[3] = system: Mycobacterium tuberculosis; assay: Potentiation of kanamycin-induced antibacterial activity against Mycobacterium tuberculosis K204 assessed as kanamycin MIC incubated for 1 day followed by kanamycin addition for 6 days and by Alamar blue assay; format: functional; settings: K204, 168 h, time 7 day; outline: as §1
N-acetyltransferase Eis [4] = target: T1, N-acetyltransferase Eis; assay: Competitive inhibition of Mycobacterium tuberculosis Eis assessed as reduction in Eis-mediated kanamycin acetylation preincubated for 10 mins followed by substrate addition and measured for 2 to 5 mins using acetyl-CoA as substrate in presence of kanamycin by Lineweaver-Burk plot analysis
Outline: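 Same DTNB-coupled Eis acetylation assay used for IC50, run as Michaelis-Menten kinetics with inhibitor at 0-1 μM. Vmax and Km from these fits used to determine mode of inhibition. Quadruplicate.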

[5] = system: Mycolicibacterium smegmatis; assay: Antibacterial activity against Mycobacterium smegmatis mc2 155 assessed as inhibition of bacterial growth incubated upto 3 weeks hrs by resazurin dye based double-dilution method; format: functional; settings: mc2 155, 504 h
Outline: (§2)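 Double-dilution broth MIC. Media: M. smegmatis, Mueller-Hinton; M. abscessus, 7H9 + 0.05% Tween80 + 0.4% glycerol; mc²6230, 7H9 + 0.05% tyloxapol, 0.5% glycerol, 10% OADC, 0.2% casamino acids, 24 µg/mL pantothenate; other mycobacteria, 7H9 + 0.05% Tween80, 0.4% glycerol, 10% ADC. Inoculum from agar set to 0.5 McFarland, then diluted 1:100.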

[6] = system: Mycobacteroides abscessus; assay: Antibacterial activity against Mycobacterium abscessus ATCC 19977 assessed as inhibition of bacterial growth incubated upto 3 weeks hrs by resazurin dye based double-dilution method; format: functional; settings: ATCC 19977, 504 h; outline: as §2
[7] = system: Mycobacterium intracellulare; assay: Antibacterial activity against Mycobacterium intracellulare ATCC 13950 assessed as inhibition of bacterial growth incubated upto 3 weeks hrs by resazurin dye based double-dilution method; format: functional; settings: ATCC 13950, 504 h; outline: as §2
Mycobacterium avium = assay: Antibacterial activity against Mycobacterium avium ATCC 25921 assessed as inhibition of bacterial growth incubated upto 3 weeks hrs by resazurin dye based double-dilution method; format: functional; settings: ATCC 25921, 504 h; outline: as §2
[8] = system: Mycobacterium tuberculosis; assay: Antibacterial activity against Mycobacterium tuberculosis H37Ra ATCC NRS22 assessed as inhibition of bacterial growth incubated upto 3 weeks hrs by resazurin dye based double-dilution method; format: functional; settings: H37Ra ATCC NRS22, 504 h; outline: as §2
[9] = system: Mycolicibacterium smegmatis; assay: Synergistic antibacterial activity against Mycobacterium smegmatis mc2 155 assessed as fold reduction in MIC value at 8 ug/ml in presence of spectinomycin by checkerboard assay; format: functional; settings: dose 8 µg/ml
[10] = system: Mycolicibacterium smegmatis; assay: Synergistic antibacterial activity against Mycobacterium smegmatis mc2 155 assessed as fold reduction in MIC value at 8 ug/ml in presence of clarithromycin by checkerboard assay; format: functional; settings: dose 8 µg/ml
HEK293 = assay: Cytotoxicity against human HEK293 cells assessed as reduction in cell viability at 200 uM incubated for 24 hrs by resazurin assay; format: toxicity, cell-based; settings: hek293, 24 h
Outline: (§3)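 Resazurin viability assay in DMEM + 10% FBS, 1% penicillin/streptomycin, 37 °C, 5% CO₂. Seeding: HEK-293 and J774A.1 at 1×10^4 cells/mL, A549 at 5×10^3 cells/mL. After 24 h, compounds added (0.78-200 μM, 0.5% DMSO final). Resazurin added 24 h later, read after 6 h. 1% Triton X as positive control. Quadruplicate.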

A549 [11] = assay: Cytotoxicity against human A549 cells assessed as reduction in cell viability at 50 to 200 uM incubated for 24 hrs by resazurin assay; format: toxicity, cell-based; settings: a549, 24 h, dose 50-200 µM; outline: as §3
J774.A1 [12] = assay: Cytotoxicity against mouse J774.A1 cells assessed as reduction in cell viability at 100 uM incubated for 24 hrs by resazurin assay; format: toxicity, cell-based; settings: j774.a1, 24 h; outline: as §3
J774.A1 [13] = assay: Cytotoxicity against mouse J774.A1 cells assessed as reduction in cell viability at 50 uM incubated for 24 hrs by resazurin assay; format: toxicity, cell-based; settings: j774.a1, 24 h; outline: as §3
A549 [14] = assay: Cytotoxicity against human A549 cells assessed as reduction in cell viability at 100 to 200 uM incubated for 24 hrs by resazurin assay; format: toxicity, cell-based; settings: a549, 24 h, dose 100-200 µM; outline: as §3

| Structure (SMILES) | IC50 (N-acetyltransferase Eis [1]) [µM] | MIC [2] [µg/mL] | MIC [3] [µg/mL] | Ki (N-acetyltransferase Eis [4]) [µM] | MIC [5] [µM] | MIC [6] [µM] | MIC [7] [µM] | MIC (Mycobacterium avium) [µM] | MIC [8] [µM] | fold change (FC) [9] | fold change (FC) [10] | Activity (HEK293) | Activity (A549 [11]) [%] | Activity (J774.A1 [12]) | Activity (J774.A1 [13]) [%] | Activity (A549 [14]) [%] |
| --- | --- | --- | --- | --- | --- | --- | --- | --- | --- | --- | --- | --- | --- | --- | --- | --- |
| O=C(CCCN1CCC(O)(c2ccc(Cl)cc2)CC1)c1ccc(F)cc1 [HALOPERIDOL] | 0.39 | ≤ 1.25 | 5 | 0.39 | > 62.5 | > 62.5 | 62.5 (≈ 23.5 µg/mL) | 62.5 (≈ 23.5 µg/mL) | 31.3 (≈ 11.8 µg/mL) | 16 | 4 | Non-Toxic | 70 | Toxic | 100 | – |
| O=C(CCCN1CCC(O)(c2ccc(Cl)cc2)CC1)c1ccc(Br)cc1 | > 200 | ≤ 1.25 | > 10 | – | > 62.5 | > 62.5 | > 62.5 | > 62.5 | 31.3 (≈ 13.7 µg/mL) | – | – | Non-Toxic | – | 100% | – | 70 |
